# System: Plasmodium falciparum
# Assay: Antiplasmodial activity against chloroquine-sensitive Plasmodium falciparum F-32 Tanzania assessed as inhibition of parasitemia after 3 days
# Format: functional, organism-based
# Conditions: 72 h
# Method in brief: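 P. falciparum grown in glucose-enriched RPMI 1640 with 10% human serum, 37 °C. After 24 h the medium was replaced with fresh medium containing compound in DMSO at 0.1, 1 and 10 µg/mL, and incubation continued 48 h. Parasitemia was counted by blood smear per well on day 3 against control. IC50 was read graphically from concentration vs percent inhibition. Chloroquine 0.04 µM served as positive control.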
row,Structure (SMILES),IC50 [µM]
1,O[C@@H]1C=C[C@@]23c4cc5c(cc4CN(C[C@H]2O)[C@H]3C1)OCO5,13.2
2,COC1c2cc3c(cc2[C@@]24C=C[C@@H](OC)C[C@@H]2N1C[C@H]4O)OCO3 (stereo partly specified),75.5
3,CO[C@@H]1C=C[C@@]23c4cc5c(cc4CN(C[C@H]2OC(C)=O)[C@H]3C1)OCO5,75.8
4,C=Cc1ccc(C(=O)O[C@@H]2CN3Cc4cc5c(cc4[C@]24C=C[C@@H](OC)C[C@H]34)OCO5)cc1,> 100
5,CO[C@@H]1C=C[C@@]23c4cc5c(cc4CN(C[C@H]2OC(=O)c2cccnc2)[C@H]3C1)OCO5,51.7
6,CO[C@@H]1C=C[C@@]23c4cc5c(cc4CN(C[C@H]2OC(=O)c2ccc(Br)cc2)[C@H]3C1)OCO5,43.3
7,CO[C@@H]1C=C[C@@]23c4cc5c(cc4CN(C[C@H]2OC(=O)C(C)C)[C@H]3C1)OCO5,56.6
8,C=CC(=O)O[C@@H]1CN2Cc3cc4c(cc3[C@]13C=C[C@@H](OC)C[C@H]23)OCO4,8.4
9,CO[C@@H]1C=C[C@]23c4cc5c(cc4CN([C@H]2C1)[C@H]1O[C@H]13)OCO5,1.6
10,CO[C@@H]1C=C[C@]23C(=O)CN(Cc4cc5c(cc42)OCO5)[C@H]3C1,73.5
11,CO[C@@H]1C=C[C@]23/C(=N/O)CN(Cc4cc5c(cc42)OCO5)[C@H]3C1,95.5
12,Oc1cc2c(cc1O)[C@@]13C=C[C@@H](O)C[C@@H]1N(C2)C[C@H]3O,13.4
13,CO[C@@H]1C=C[C@@]23c4cc5c(cc4C[N+]([O-])(C[C@H]2O)[C@H]3C1)OCO5,> 100
14,CO[C@@H]1CC[C@@]23c4cc5c(cc4CN(C[C@H]2O)[C@H]3C1)OCO5,9.9
15,CO[C@H]1C[C@@H]2N3Cc4cc5c(cc4[C@@]2([C@H](O)C3)[C@@H](Br)[C@@H]1Br)OCO5,6.5
16,CO[C@H]1C[C@@H]2N3Cc4cc5c(cc4[C@@]2([C@H](O)C3)[C@@H](O)[C@@H]1Br)OCO5,62.6
17,CO[C@H]1C[C@@H]2N3Cc4cc5c(cc4[C@@]2([C@H](O)C3)[C@@H](Br)[C@@H]1O)OCO5,72.6
18,CN(C=O)Cc1cc2c(cc1-c1ccc(O)cc1)OCO2,73.4

row,Structure (SMILES),IC50 [µM]
1,CCN(C=O)Cc1cc2c(cc1-c1ccc(O)cc1)OCO2,> 100
2,CO[C@@H]1C=C[C@@]23c4cc5c(cc4C(OC(C)=O)N(C[C@H]2OC(C)=O)[C@H]3C1)OCO5 (stereo partly specified),52.3
3,CO[C@@H]1C=C[C@@]23c4cc5c(cc4C(OC(=O)c4cccnc4)N(C[C@H]2O)[C@H]3C1)OCO5 (stereo partly specified),7.1
4,CO[C@@H]1C=C[C@@]23c4cc5c(cc4C(OC(=O)c4ccc(Br)cc4)N(C[C@H]2OC(=O)c2ccc(Br)cc2)[C@H]3C1)OCO5 (stereo partly specified),2.9
5,CO[C@@H]1C=C[C@@]23c4cc5c(cc4C(OC(=O)C(C)C)N(C[C@H]2OC(=O)C(C)C)[C@H]3C1)OCO5 (stereo partly specified),52.5
6,CO[C@@H]1C=C[C@@]2(c3cc4c(cc3C=O)OCO4)C(=O)C=N[C@H]2C1,76.6
7,Oc1cc2c(cc1O)[C@@]13C=C[C@@H](O)C[C@@H]1N(C[C@H]3O)C2O (stereo partly specified),72.1
8,OC1c2cc3c(cc2[C@@]24C=C[C@H]5C[C@@H]2N1C[C@H]4O5)OCO3 (stereo partly specified),84.2
9,CC(=O)O[C@@H]1C=C[C@@]23c4cc5c(cc4CN(C[C@H]2OC(C)=O)[C@H]3C1)OCO5,> 100
10,COC(C(=O)O[C@@H]1C=C[C@@]23c4cc5c(cc4CN(C[C@H]2OC(=O)C(OC)c2ccccc2)[C@H]3C1)OCO5)c1ccccc1 (stereo partly specified),5.1
11,O=C(O[C@@H]1C=C[C@@]23c4cc5c(cc4CN(C[C@H]2OC(=O)c2cccnc2)[C@H]3C1)OCO5)c1cccnc1,0.8
12,O=C(O[C@@H]1C=C[C@@]23c4cc5c(cc4CN(C[C@H]2OC(=O)c2ccc(Br)cc2)[C@H]3C1)OCO5)c1ccc(Br)cc1,3
13,CC(C)C(=O)O[C@@H]1C=C[C@@]23c4cc5c(cc4CN(C[C@H]2OC(=O)C(C)C)[C@H]3C1)OCO5,7
14,COc1cc2c(cc1O)CN1CC[C@@]23C=CC(O)C[C@H]13 (stereo partly specified),91.5
15,CO[C@@H]1C=C[C@@]23c4cc5c(cc4CN(C[C@@H]2O)[C@H]3C1)OCO5 [(+)-HAEMANTHAMINE],1.3
16,C1=C[C@@]23c4cc5c(cc4CN4C[C@H]2O[C@@H]1C[C@H]43)OCO5 [APOHAEMANTHAMINE],92.9
17,CO[C@@H]1C=C[C@@]23c4cc5c(cc4[C@@H](O)N(C[C@H]2O)[C@H]3C1)OCO5 [HAEMANTHIDINE],1.2
18,O[C@@H]1C=C[C@]23CCN(Cc4cc5c(cc42)OCO5)[C@H]3C1 [VITTATINE],7.3
